Assay results reported in ChEMBL document CHEMBL4251543, “Identification of potent tricyclic prodrug S1P1 receptor modulators” (Medchemcomm, 2017).

Legend:
[1] = Half life in rat; type: ADME, organism-based; details: in vivo
[2] = Prodrug conversion in Lewis rat blood assessed as formation phosphate metabolite at 2 mg/kg, po after 48 hrs; type: ADME, organism-based; details: in vivo
[3] = Half life in Lewis rat at 2 mg/kg, po after 72 hrs; type: ADME, organism-based; details: in vivo
Rattus norvegicus [4] = assay: Immunosuppressive activity in po dosed Lewis rat assessed as reduction in blood lymphocytes after 24 hrs; type: functional
In short: (§1)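 Oral dosing in Lewis rats, with PEG300 as vehicle, given as solution or suspension adjusted for free test article if salt forms are used. Blood sampled at several time points. Lymphocytes counted on a hematology analyzer. Result is the reduction in circulating lymphocyte percentage versus the vehicle group at each time, averaged per group (n = 2).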

[5] = Prodrug conversion in Lewis rat blood assessed as parent compound levels at 2 mg/kg, po after 4 hrs; type: ADME, organism-based; details: in vivo, read-out: Drug metabolism
[6] = Prodrug conversion in Lewis rat blood assessed as formation phosphate metabolite at 2 mg/kg, po after 24 hrs; type: ADME, organism-based; details: in vivo
Rattus norvegicus [7] = assay: Immunosuppressive activity in Lewis rat assessed as reduction in blood lymphocytes count at 2 mg/kg, po after 48 hrs relative to control; type: functional; parameters: scale not given: the % may be the effect or the level left; in short: as §1
[8] = Prodrug conversion in Lewis rat blood assessed as parent compound levels at 2 mg/kg, po after 24 hrs; type: ADME, organism-based; details: in vivo, read-out: Drug metabolism
[9] = Prodrug conversion in Lewis rat blood assessed as formation phosphate metabolite at 2 mg/kg, po after 4 hrs; type: ADME, organism-based; details: in vivo
Mus musculus [10] = organism: Mus musculus; assay: Pulmonary toxicity in mouse assessed as increase in BAL protein levels at 15 times ED50; type: organism-based; details: in vivo
Mus musculus [11] = organism: Mus musculus; assay: Pulmonary toxicity in mouse assessed as increase in BAL protein levels at 5 times ED50; type: organism-based; details: in vivo
[12] = Prodrug conversion in Lewis rat blood assessed as parent compound levels at 2 mg/kg, po after 48 hrs; type: ADME, organism-based; details: in vivo, read-out: Drug metabolism
Rattus norvegicus [13] = assay: Immunosuppressive activity in Lewis rat assessed as reduction in blood lymphocytes count at 2 mg/kg, po after 4 hrs relative to control; type: functional; parameters: scale not given: the % may be the effect or the level left; in short: as §1
Rattus norvegicus [14] = assay: Immunosuppressive activity in Lewis rat assessed as reduction in blood lymphocytes count at 2 mg/kg, po after 24 hrs relative to control; type: functional; parameters: scale not given: the % may be the effect or the level left; in short: as §1
Mus musculus [15] = organism: Mus musculus; assay: Pulmonary toxicity in mouse assessed as increase in BAL protein levels at 20 times ED50 relative to control; type: organism-based; details: in vivo

Compound | half-life [1] [h] | Drug metabolism [2] [nM] | half-life [3] [h] | ED50 (Rattus norvegicus [4]) [mg/kg] | concentration [5] [nM] | Drug metabolism [6] [nM] | Activity (Rattus norvegicus [7]) [%] | concentration [8] [nM] | Drug metabolism [9] [nM] | Activity (Mus musculus [10]) | Activity (Mus musculus [11]) | concentration [12] [nM] | Activity (Rattus norvegicus [13]) [%] | Activity (Rattus norvegicus [14]) [%] | fold change (FC) (Mus musculus [15])
CCCCCC[C@@H]1CCc2cc([C@H]3CC[C@](N)(CO)C3)ccc2C1 [BMS-986104] | 162 |  |  |  |  |  |  |  |  |  |  |  |  |  | 
CCCCSc1nc2c(s1)-c1ccc([C@H]3CC[C@](N)(CO)C3)cc1CC2 |  | < 1 | < 5 | 2 | 9.1 | 2.3 | 16 | 1.4 | 15 | Toxic | Toxic | < 1 | 82 | 48 | 
CCCCOCCOc1nc2c(s1)-c1ccc([C@H]3CC[C@](N)(CO)C3)cc1CC2 |  | 18 | 20 | 0.25 | 200 | 58 | 82 | 140 | 120 |  |  | 27 | 79 | 87 | 5
